This is an account of results in ChEMBL document CHEMBL4396880, “Development of Small-Molecules Targeting Receptor Activator of Nuclear Factor-κB Ligand (RANKL)-Receptor Activator of Nuclear Factor-κB (RANK) Protein-Protein Interaction by Structure-Based Virtual Screening and Hit Optimization” (J Med Chem, 2019).

The target of series [1] is T1, Tumor necrosis factor ligand superfamily member 11/11A (Mus musculus) (UniProt O35235+O35305). Kind of series: Inhibition of RANKL-RANK protein-protein interaction in C57/BL6 mouse bone marrow macrophage assessed as suppression of M-CSF/mRANKL-induced osteoclastogenesis by measuring reduction in NFATc1 mRNA level measured after 3 days by Trizol-reagent-based qRT-PCR analysis. In outline:
(§1)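 BMMs were treated with graded compound concentrations during RANKL-driven osteoclastogenesis. On day 3 of culture, NFATc1, TRAP and cathepsin K transcripts were quantified by real-time PCR.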

The target of series [2] is T1, Tumor necrosis factor ligand superfamily member 11/11A (Mus musculus). Kind of series: Inhibition of RANKL-RANK protein-protein interaction in C57/BL6 mouse bone marrow macrophage assessed as suppression of M-CSF/mRANKL-induced osteoclastogenesis by measuring reduction in TRAP mRNA level measured after 3 days by Trizol-reagent-based qRT-PCR analysis. In outline: as §1

Series [3] has the same target. Kind of series: Inhibition of RANKL-RANK protein-protein interaction in C57/BL6 mouse bone marrow macrophage assessed as suppression of M-CSF/mRANKL-induced osteoclast differentiation by measuring decrease in multinucleated TRAP+ cells at 10 uM supplemented with fresh medium containing compounds every 2 days for 5 to 6 days by TRAP staining-based microscopic analysis relative to control. The class given is cell-based. In outline: (§2)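 Bone marrow macrophages were exposed to the test compound at the indicated concentrations for 5 days under M-CSF/RANKL stimulation. TRAP-positive multinucleated cells were then counted as the measure of osteoclast formation.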

Series [4] has the same target. Kind of series: Inhibition of RANKL-RANK protein-protein interaction in C57/BL6 mouse bone marrow macrophage assessed as suppression of M-CSF/mRANKL-induced osteoclast differentiation by measuring decrease in multinucleated TRAP+ cells at 5 uM supplemented with fresh medium containing compounds every 2 days for 5 to 6 days by TRAP staining-based microscopic analysis relative to control. The class given is cell-based. In outline:
as §2

For series [5] the target is unchanged. The series can be described thus: (§3) Inhibition of RANKL-RANK protein-protein interaction in C57/BL6 mouse bone marrow macrophage assessed as suppression of M-CSF/mRANKL-induced osteoclast differentiation by measuring decrease in multinucleated TRAP+ cells supplemented with fresh medium containing compounds every 2 days for 5 to 6 days by TRAP staining-based microscopic analysis. The series is classed as cell-based. In outline: as §2

For series [6], the target named is T2, Tumor necrosis factor ligand superfamily member 11/11A (Mus musculus, UniProt O35235+O35305).
T2 sequence (O35235 whole entry): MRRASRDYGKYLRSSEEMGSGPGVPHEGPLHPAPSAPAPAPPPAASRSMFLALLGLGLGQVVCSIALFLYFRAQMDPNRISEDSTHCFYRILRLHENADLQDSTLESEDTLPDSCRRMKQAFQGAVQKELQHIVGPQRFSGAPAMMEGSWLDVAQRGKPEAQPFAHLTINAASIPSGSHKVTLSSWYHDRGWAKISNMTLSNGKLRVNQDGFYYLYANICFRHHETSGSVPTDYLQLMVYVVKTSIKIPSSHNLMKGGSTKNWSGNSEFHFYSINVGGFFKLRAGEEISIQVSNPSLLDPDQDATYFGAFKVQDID
T2 sequence (O35305 whole entry): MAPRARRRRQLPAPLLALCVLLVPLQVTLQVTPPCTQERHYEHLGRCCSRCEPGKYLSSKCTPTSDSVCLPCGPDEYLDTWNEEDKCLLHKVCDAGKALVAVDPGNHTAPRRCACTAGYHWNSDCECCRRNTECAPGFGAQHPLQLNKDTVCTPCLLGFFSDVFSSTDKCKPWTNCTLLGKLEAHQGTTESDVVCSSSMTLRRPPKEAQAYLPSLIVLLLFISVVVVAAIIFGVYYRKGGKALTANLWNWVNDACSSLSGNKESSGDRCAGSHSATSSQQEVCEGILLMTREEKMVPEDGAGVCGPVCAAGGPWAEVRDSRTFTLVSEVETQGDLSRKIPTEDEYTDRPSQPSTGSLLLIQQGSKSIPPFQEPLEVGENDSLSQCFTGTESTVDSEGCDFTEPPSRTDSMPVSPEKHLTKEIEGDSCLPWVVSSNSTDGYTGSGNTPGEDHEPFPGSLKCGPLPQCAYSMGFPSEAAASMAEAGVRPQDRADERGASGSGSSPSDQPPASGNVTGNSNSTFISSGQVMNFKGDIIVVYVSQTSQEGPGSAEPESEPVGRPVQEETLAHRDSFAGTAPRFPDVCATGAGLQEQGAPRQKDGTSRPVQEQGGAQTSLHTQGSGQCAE
Described as §3. The series is classed as cell-based. In outline: as §2

Series [7] has as its target T1, Tumor necrosis factor ligand superfamily member 11/11A (Mus musculus). The series can be described thus: Inhibition of RANKL-RANK protein-protein interaction in C57/BL6 mouse bone marrow macrophage assessed as suppression of M-CSF/mRANKL-induced osteoclastogenesis by measuring reduction in TRAP activity at 5 uM measured after 3 days by colorimetric assay relative to control. The procedure, abridged:
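BMMs were incubated with the test compound at 5 μM, together with RANKL (50 ng/mL) and M-CSF (20 ng/mL), for 3 days. Osteoclastogenesis was then read out as tartrate-resistant acid phosphatase (TRAP) activity.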

Series [8] has the same target. Kind of series: Inhibition of RANKL-RANK protein-protein interaction in C57/BL6 mouse bone marrow macrophage assessed as suppression of M-CSF/mRANKL-induced osteoclastogenesis by measuring reduction in cathepsin K mRNA level measured after 3 days by Trizol-reagent-based qRT-PCR analysis. In outline: as §1
(Real-time PCR tracks product formation cycle by cycle.)

The test system of the next series is BMDM. Kind of series: Cytotoxicity against M-CSF-stimulated C57/BL6 mouse bone marrow macrophages assessed as reduction in cell viability up to 10 uM measured after 2 days by MTT assay. The series is classed as cell-based. To be noted: 48 h. For orientation: Formazan colour is commonly taken as a measure of viable cells.
Series [9] concerns the target T3, Tumor necrosis factor ligand superfamily member 11 (Homo sapiens, UniProt O14788).
T3 sequence (O14788 whole entry): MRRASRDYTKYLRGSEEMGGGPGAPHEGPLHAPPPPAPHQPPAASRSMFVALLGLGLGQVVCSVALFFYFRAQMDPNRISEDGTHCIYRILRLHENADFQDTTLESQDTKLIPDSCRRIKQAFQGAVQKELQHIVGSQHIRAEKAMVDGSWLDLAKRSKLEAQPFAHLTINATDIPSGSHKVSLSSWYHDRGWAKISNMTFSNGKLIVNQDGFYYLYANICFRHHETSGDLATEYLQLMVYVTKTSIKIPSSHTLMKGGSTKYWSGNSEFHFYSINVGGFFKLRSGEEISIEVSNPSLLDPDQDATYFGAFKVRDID
Kind of series: Binding affinity to human RANKL by surface plasmon resonance analysis. (SPR reads the build-up and loss of mass on a sensor chip optically.)

For series [10], the target named is T4, Tumor necrosis factor ligand superfamily member 11 (Homo sapiens) (UniProt O14788).
T4 sequence (whole entry): T3 sequence (O14788 whole entry)
Kind of series: (§4) Inhibition of RANK binding to human RANKL measured after 1 h by surface plasmon resonance analysis.

Series [11] has as its target T3, Tumor necrosis factor ligand superfamily member 11. The description is as §4.
Series [12] has as its target T1, Tumor necrosis factor ligand superfamily member 11/11A (Mus musculus). The series can be described thus: Inhibition of RANKL-RANK protein-protein interaction in C57/BL6 mouse bone marrow macrophage assessed as suppression of M-CSF/mRANKL-induced osteoclastogenesis by measuring reduction in cathepsin K mRNA level at 2.5 uM measured after 3 days by Trizol-reagent-based qRT-PCR analysis. In outline:
as §1

Series [13] is described as follows: Cytotoxicity against M-CSF-stimulated C57/BL6 mouse bone marrow macrophages assessed as cell viability at 10 uM measured after 2 days by MTT assay (reference value: 100%). The series is classed as cell-based. To be noted: M-CSF-stimulated bone marrow macrophages (BMDM), read-out: Activity.
For series [14], the target named is T1, Tumor necrosis factor ligand superfamily member 11/11A (Mus musculus). Kind of series: Inhibition of RANKL-RANK protein-protein interaction in C57/BL6 mouse bone marrow macrophage assessed as suppression of M-CSF/mRANKL-induced osteoclast differentiation by measuring decrease in multinucleated TRAP+ cells at 5 uM supplemented with fresh medium containing compounds every 2 days for 5 to 6 days by TRAP staining-based microscopic analysis. The series is classed as cell-based. In outline:
as §2

Series [15] shares this target. The series can be described thus: Inhibition of RANKL-RANK protein-protein interaction in C57/BL6 mouse bone marrow macrophage assessed as suppression of M-CSF/mRANKL-induced osteoclast differentiation by measuring decrease in nuclei size of F-actin ring formation at 5 uM supplemented with fresh medium containing compounds every 2 days for 5 to 6 days by rhodamine phalloidin/DAPI staining-based microscopic analysis. The series is classed as protein assay.

The target is the same in series [16]. The series can be described thus: Inhibition of RANKL-RANK protein-protein interaction in C57/BL6 mouse bone marrow macrophage assessed as suppression of M-CSF/mRANKL-induced osteoclast differentiation by measuring decrease in nuclei number of F-actin ring formation at 5 uM supplemented with fresh medium containing compounds every 2 days for 5 to 6 days by rhodamine phalloidin/DAPI staining-based microscopic analysis. The class given is protein assay.

Another series deals with Tumor necrosis factor (Homo sapiens, UniProt P01375). The series can be described thus: Binding affinity to human TNFalpha by surface plasmon resonance analysis.
Sequence of Tumor necrosis factor (P01375 whole entry): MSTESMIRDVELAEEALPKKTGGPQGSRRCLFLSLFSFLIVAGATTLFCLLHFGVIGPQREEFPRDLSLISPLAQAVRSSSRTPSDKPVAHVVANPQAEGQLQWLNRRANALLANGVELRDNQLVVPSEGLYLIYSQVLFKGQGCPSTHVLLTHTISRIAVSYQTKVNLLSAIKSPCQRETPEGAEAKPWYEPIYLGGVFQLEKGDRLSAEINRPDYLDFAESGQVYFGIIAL
Series [17] has as its target T1, Tumor necrosis factor ligand superfamily member 11/11A (Mus musculus). Kind of series: Inhibition of RANKL-RANK protein-protein interaction in C57/BL6 mouse bone marrow macrophage assessed as suppression of M-CSF/mRANKL-induced bone resorption at 1 to 5 uM measured after 2 days by toluidine blue staining-based confocal microscopic analysis.
Series [18] has the same target. Kind of series: Inhibition of RANKL-RANK protein-protein interaction in C57/BL6 mouse bone marrow macrophage assessed as suppression of M-CSF/mRANKL-induced osteoclastogenesis by measuring reduction in TRAP mRNA level at 2.5 uM measured after 3 days by Trizol-reagent-based qRT-PCR analysis. In outline: as §1
Series [19] has the same target. Kind of series: Inhibition of RANKL-RANK protein-protein interaction in C57/BL6 mouse bone marrow macrophage assessed as suppression of M-CSF/mRANKL-induced osteoclastogenesis by measuring reduction in NFATc1 mRNA level at 2.5 uM measured after 3 days by Trizol-reagent-based qRT-PCR analysis. The procedure, abridged:
as §1

The target is the same in series [20]. The series can be described thus: Inhibition of RANKL-RANK protein-protein interaction in C57/BL6 mouse bone marrow macrophage assessed as suppression of M-CSF/mRANKL-induced osteoclastogenesis by measuring reduction in NFATc1 expression measured after 3 days by Western blot analysis.
Series [21] shares this target. Kind of series: Inhibition of RANKL-RANK protein-protein interaction in C57/BL6 mouse bone marrow macrophage assessed as suppression of M-CSF/mRANKL-induced osteoclastogenesis by measuring reduction in c-fos expression measured after 3 days by Western blot analysis.

SMILES strings stand for the structures. pIC50, pKd: −log10 of the molar value. The source made the active and inactive calls. The calls are words filed in the database; no cut-off is given here.

For orientation: inhibition means the relative decrease from the control value, in per cent. One may read the pIC50 as the negative decadic logarithm of the IC50, by convention in mol/L. In general, pKd refers to the negative decadic logarithm of the Kd, by convention in mol/L.

In the case of `Cc1cccc(C)c1NC(=O)C(Cc1c[nH]c2ccccc12)NC(=O)OCc1ccccc1` (racemic), the inhibition entry in [1] was “Dose-dependent effect”; in [2] it was “Dose-dependent effect”; in series [3] it was 93.3%; in series [4], 50%; in series [5], “Dose-dependent effect”; in series [7] it was 54.9 to 68.4%. The inhibition entry in series [8] and in [10] was “Dose-dependent effect” in each case. The pIC50 is 5.18 in series [6] and 4.58 in series [11]. Besides, in the series on BMDM, the Activity result is reported as “Non-Toxic”. The compound further showed a pKd in [9] of 5.01.
Regarding `Cc1cccc(C)c1NC(=O)C(Cc1c[nH]c2ccccc12)NCCCc1ccccc1` (racemic), the inhibition result in series [5] is “Dose-dependent effect”; in series [7] it was 92.9%; in [14], 100%; in series [15] it was “Dose-dependent effect”; in series [16] it was “Dose-dependent effect”; in series [20] it was “Dose-dependent effect”. In addition, the inhibition entry in [21] was “Dose-dependent effect”. Moreover, the inhibition entry in [12], in [17], in [18] and in series [19] was “Active” throughout. The figures for the pKd (in series [9]; on Tumor necrosis factor) were 6.21 and 4.03, respectively. In [13], the viability at 48 h, 10 µM was found to be 110%.
